PfGluPho inh = PfG6PD enzyme inhibitors, primary screen, biochemical, fluorescence intensity, uHTS | PfGluPho enzyme, NADPH resazurin-diaphorase fluorescence | inhibition, % at 20 µM | 350,000 compounds, 0.78% hits | AID 504690, 2011;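 active = inhibition reaching at least a set limit at 20 µM in the primary screen, cut at about 59% in these data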;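 note: 0% = DMSO wells with substrate and 100% = DMSO wells lacking glucose-6-phosphate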
Lmaj promast = Leishmania major promastigote growth inhibition, primary screen; Leishmania major promastigotes, resazurin fluorescence viability; inhibition, % at 10 µM; 200,000 compounds, 9% hits; AID 1063, 2008;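 note: promastigotes grown with compound for 44 hours at 28 °C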
Diaph act CS = compounds boosting diaphorase resazurin reduction – biochemical, uHTS, resorufin fluorescence, counter-screen for diaphorase-coupled primary assays, primary screen; Diaphorase/resazurin coupled assay, 16 min; hits give high values; 1 = vehicle wells, 0 = NADH-free wells; activation factor at 20 µM; 190,000 compounds, 0.005% hits; AID 1229, 2008;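 active = diaphorase activity raised at least twofold by the compound at 20 µM; inactive = activation factor below 2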
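System – purified diaphorase enzyme from Clostridium kluyveri · Input – enzyme 0.07 U/mL final · Also added – final NADH 0.114 mM, resazurin 0.1 mM · Measured by – fluorescence of resorufin, 544 nm excitation, 590 nm emission · Timing – 16 min enzyme reaction, ambient temperature · Measure – resorufin increase flagging diaphorase activators or reducers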
Diaphorase inh = diaphorase inhibitors and chemical oxidizers, primary screen, counter-screen for diaphorase-coupled primary assays, biochemical, uHTS, resorufin fluorescence | diaphorase resazurin-to-resorufin fluorescence, NADH, 16 min; bacterial (C. kluyveri) enzyme, not human | inhibition, % at 20 µM | 190,000 compounds, 0.69% hits;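 active = primary screen inhibition at 20 µM above a set limit, cut at about 50% in these data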;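 note: plate controls were DMSO with full reaction for no effect and wells lacking NADH for full effect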
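System: Diaphorase enzyme from Clostridium kluyveri | Amount: Enzyme working solution with 0.14 U/mL diaphorase | Benchmarks: No-NADH positive control and DMSO neutral control | Signal: Fluorescence of resorufin formed from resazurin, Ex 544/Em 590 nm | Schedule: 16-min room-temperature incubation before reading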
DTT redox prof = compounds producing H2O2 with reducing agent – biochemical, NIH compound library profiling, artefact control for MLSCN library redox annotation, primary screen; DTT-dependent redox cycling H2O2, phenol red/HRP absorbance; 100% = 100 µM peroxide control, 0% = buffer; activation, % at 10 µM; 200,000 compounds, 0.03% hits;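 active = activation of at least 50% relative to the plate's high and low controls in the primary single-dose screen; inactive = activation below 50%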;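 note: compound incubated with DTT at 0.8 mM final as the reducing agent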
G6PDH CS = L. mesenteroides G6PDH inhibitors, counter-screen for G6PDH-coupled screening assays, biochemical, Leuconostoc mesenteroides enzyme. glucose-6-phosphate dehydrogenase [Leuconostoc mesenteroides]. Purified L. mesenteroides G6PDH, diaphorase/resazurin coupled fluorescence, 45 min. inhibition, % at 5 µM. 200,000 compounds, 0.12% hits
Active calls of the source: *; x = not tested or not shown. This is one part of a sample in which hits are shown more often than they occur. Cut-off read from the data, not from the text of the source, unless noted: active = inhibition above about 50%; inactive = the rest.

SMILES	PfGluPho inh	Lmaj promast	Diaph act CS	Diaphorase inh	DTT redox prof	G6PDH CS
Cc1cc(-c2nsc(=O)o2)c(S(C)(=O)=O)s1	68*	-8	0.9	14	0	-10
CCN(C(=O)COC(=O)c1nc(Cl)ccc1Cl)c1c(N)n(Cc2ccccc2)c(=O)[nH]c1=O	3	x	x	x	x	x
C=CCn1c(=O)[nH]c2cc(C(=O)N3CCN(c4cc(C)ccc4C)CC3)ccc2c1=O	-2	39	0.9	5	0	6
Cc1cc(C)n2c(SC/C(O)=C(\C#N)c3nc4ccccc4[nH]3)nnc2n1	-9	-2	0.5	53*	-1	22
C=CCOc1ccc(CNC(C)(C)CO)cc1OC	-7	-5	0.9	5	-13	19
CCc1cccc(NC(=O)c2cnn(-c3ccccc3)c2C)c1	49	x	x	x	x	x
CS(=O)(=O)N(CC(=O)N1CCC(C(N)=O)CC1)c1ccc(Cl)c(C(F)(F)F)c1	5	-9	0.9	7	0	-3
O=C(CCl)Nc1cccc(S(=O)(=O)N2CCCCCC2)c1	-2	85*	0.8	16	0	-12
Cc1ccc(/C=C/C(=O)OC(C)C(=O)NC2CCCCC2C)o1 (stereo not given)	15	x	x	x	x	x
CCSc1nnc(NC(=O)c2cc(C)nc3ccccc23)s1	-9	-8	0.9	12	2	3
Cc1cccc2nc(COc3ccc(Cl)c4cccnc34)cn12	27	5	1.2	-16	-1	9
O=C(CS(=O)(=O)c1c[nH]c2ccccc12)N1CCCCCC1	16	-8	1	3	-1	1
CCCS(=O)(=O)N1CCC(C(=O)Oc2ccc(OC)cc2)CC1	3	x	x	x	x	x
O=C(CCc1c[nH]c2ccccc12)NCC1COc2ccccc2O1 (stereo not given)	5	12	0.9	9	0	4
COC(=O)c1ccc(/C=N/Nc2nc(N3CCCCC3)nc(N3CCCCC3)n2)cc1	1	78*	0.8	16	-1	-2
Cc1ccc(Nc2nc(N3CCN(C)CC3)nc(N)c2[N+](=O)[O-])cc1C	x	97*	1	3	0	-1
CC1CCN(S(=O)(=O)c2ccc(C(=O)N3CCCC3C(=O)O)cc2)CC1 (stereo not given)	0	x	x	x	x	x
CCCCCN(C(=O)CCC(=O)OC(C)C(=O)c1ccc(Cl)cc1)c1c(N)n(CCCC)c(=O)[nH]c1=O (stereo not given)	6	x	x	x	x	x
CCOc1ccccc1NC(=O)C(NCC1(N2CCCCC2)CCCCC1)c1ccccc1 (stereo not given)	-4	66*	1	-3	0	-8
C=CCNC(=S)Nc1sc2c(c1C#N)CCCC2	18	58*	0.8	22	0	2
COc1ccc(NC(=S)N(CCc2c(C)[nH]c3ccc(C)cc23)Cc2cccs2)cc1	1	54*	0.9	15	0	1
COc1ccc(C2C(C#N)=C(N)N(c3cccnc3)C3=C2C(=O)CCC3)cc1Cn1cc([N+](=O)[O-])cn1 (stereo not given)	34	89*	0.7	28	-3	4
C=C1CCC2C(C)(C)[C@H](O)CC[C@@]2(C)[C@@H]1COc1cc(=O)oc2ccccc12 (stereo not given in full)	10	98*	0.7	26	0	13
Cc1cc(C)c(C)c(OCCOCCN2CCOCC2)c1	-1	55*	0.9	12	1	-12
Cc1cc(C)c2c(N)c(C(=O)c3cccc(Cl)c3)sc2n1	1	100*	0.8	21	1	3
SMILES	PfGluPho inh	Lmaj promast	Diaph act CS	Diaphorase inh	DTT redox prof	G6PDH CS
CCOc1ccc(N2C(=O)/C(=C\c3ccccc3OC)S(=O)(=O)C2c2cccc([N+](=O)[O-])c2)cc1 (stereo not given)	8	50*	0.9	7	0	-10
CCCc1nc2ccccc2c(C(=O)OCC(=O)N2CCc3ccccc32)c1CC	34	99*	0.8	18	1	-19
CNC(=S)N1N=C(c2ccc(C)cc2)CC1c1ccc(N(C)C)cc1 (stereo not given)	-6	8	1	-4	0	-6
Nc1nc(=O)n(C2CCCO2)cc1Br (stereo not given)	-24	x	x	x	x	x
CNc1oc(Cc2cccc3ccccc23)nc1C#N	-6	2	0.8	18	0	-2
O=c1ccsc2ccccc12	7	x	x	x	x	x
CCOC(=O)N1CCC(N2CCN(S(=O)(=O)CC)CC2)CC1	0	94*	0.8	17	0	1
O=S(=O)(Nc1ccccc1-c1ccccc1)c1ccccc1	59	x	x	x	x	x
COc1cc(NS(=O)(=O)c2cc(NC(C)=O)ccc2OC)c(OC)cc1NC(=O)c1ccccc1	17	x	x	x	x	x
O=[N+]([O-])c1ccc(C(=S)N2CCN(c3ccc(F)cc3)CC2)cc1	54	18	1	4	1	11
COc1ccc(-c2[nH]c(-c3cccc(OC)c3)nc2SCC(=O)NC2CCCC2)cc1	22	58*	0.8	24	0	22
CCOC(=O)C1CCN(S(=O)(=O)c2cc(Cl)c(C)cc2OC)CC1	-3	91*	0.9	12	2	-14
COC(=O)c1c(C(=O)OC)n(CCCN)c2ccc(C)cc12	-5	59*	0.8	16	-3	-12
CCOC(=O)CSc1ccc(-c2nc3cc(C)c(C)cc3[nH]2)cn1	5	57*	1.1	-12	3	11
O=C(NCC1CCCO1)C1CCN(C(=O)c2ccc(Br)cc2)CC1 (stereo not given)	-8	-1	0.8	19	1	-10
COc1cccc(CN2CCN(Cc3cccc(Oc4ccccc4)c3)CC2)c1OC	10	x	x	x	x	x

Compound activity: PubChem, several laboratories
